Measurements taken from ChEMBL document CHEMBL1137008, “Cancer preventive agents 9. Betulinic acid derivatives as potent cancer chemopreventive agents” (Bioorg Med Chem Lett, 2009).

Key:
[1] = Cytotoxicity against human Raji cells assessed as cell viability at 1000 molar ratio after 48 hrs by trypan blue staining method; assay type: cell-based; settings: read-out: Activity
How it was run: (§1)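 Raji cells (EBV genome-carrying, Burkitt's lymphoma) grown in RPMI-1640 with 10% FBS; incubated 48 h at 37 °C with 4 mM n-butyric acid, 32 pM TPA and test compound in DMSO at stated compound/TPA molar ratio; viability determined by Trypan blue staining.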

[2] = Cytotoxicity against human Raji cells assessed as cell viability at 500 molar ratio after 48 hrs by trypan blue staining method; assay type: cell-based; settings: read-out: Activity; how it was run: as §1
[3] = Cytotoxicity against human Raji cells assessed as cell viability at 100 molar ratio after 48 hrs by trypan blue staining method; assay type: cell-based; settings: read-out: Activity; how it was run: as §1
[4] = Cytotoxicity against human Raji cells assessed as cell viability at 10 molar ratio after 48 hrs by trypan blue staining method; assay type: cell-based; settings: read-out: Activity; how it was run: as §1
Raji [5] = assay: Inhibition of TPA-induced EBV-early antigen activation in human Raji cells assessed as EA induction at 1000 molar ratio after 48 hrs relative to TPA; assay type: cell-based; design: scale not given: the % may be the effect or the level left; settings: human gammaherpesvirus 4
How it was run: (§2)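 Raji cells (virus non-producer, spontaneous EA activation <0.1%) incubated 48 h at 37 °C with 4 mM n-butyric acid plus 32 pM TPA and compound in DMSO; smears stained by indirect immunofluorescence with NPC patient EBV-EA-positive serum, ≥500 cells counted; EA-positive cells expressed relative to butyrate+TPA control (100%); triplicates; IC50 as mol ratio to 32 pmol TPA.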

Raji [6] = assay: Inhibition of TPA-induced EBV-early antigen activation in human Raji cells assessed as EA induction at 500 molar ratio after 48 hrs relative to TPA; assay type: cell-based; design: scale not given: the % may be the effect or the level left; settings: human gammaherpesvirus 4; how it was run: as §2
Raji [7] = assay: Inhibition of TPA-induced EBV-early antigen activation in human Raji cells assessed as EA induction at 100 molar ratio after 48 hrs relative to TPA; assay type: cell-based; design: scale not given: the % may be the effect or the level left; settings: human gammaherpesvirus 4; how it was run: as §2
Raji [8] = assay: Inhibition of TPA-induced EBV-early antigen activation in human Raji cells assessed as EA induction at 10 molar ratio after 48 hrs relative to TPA; assay type: cell-based; design: scale not given: the % may be the effect or the level left; settings: human gammaherpesvirus 4; how it was run: as §2
[9] = Inhibition of TPA-induced EBV-early antigen activation in human Raji cells assessed as EA induction after 48 hrs relative to TPA; assay type: cell-based, human gammaherpesvirus 4; how it was run: as §2

SMILES	viability at 48 h, 1000 molar ratio [1] [%]	viability at 48 h, 500 molar ratio [2] [%]	viability at 48 h, 100 molar ratio [3] [%]	viability at 48 h, 10 molar ratio [4] [%]	Activity (Raji [5]) [%]	Activity (Raji [6]) [%]	Activity (Raji [7]) [%]	Activity (Raji [8]) [%]	IC50 [9] [molar ratio]
C=C(C)[C@@H]1CC[C@]2(C(=O)O)CC[C@]3(C)[C@H](CC[C@@H]4[C@@]5(C)CC[C@H](OC(=O)C[C@@H](C)C(=O)O)C(C)(C)[C@@H]5CC[C@]43C)[C@@H]12	60	> 80	> 80	> 80	0	31.8	71.2	94.7	309
C=C(C)[C@@H]1CC[C@]2(C(=O)O)CC[C@]3(C)[C@H](CC[C@@H]4[C@@]5(C)C[C@H](O)C(C)(C)[C@@H]5CC[C@]43C)[C@@H]12	60	> 80	> 80	> 80	14.2	39.2	79	100	475
C=C(C)[C@@H]1CC[C@]2(C(=O)O)CC[C@]3(C)[C@H](CC[C@@H]4[C@@]5(C)[C@@H](C(=O)O)[C@H](O)C(C)(C)[C@@H]5CC[C@]43C)[C@@H]12 [CEANOTHIC ACID]	60	> 80	> 80	> 80	8.5	35.7	72.1	100	400
C=C(C)[C@@H]1CC[C@]2(C(=O)O)CC[C@]3(C)[C@H](CC[C@@H]4[C@@]5(C)CC[C@H](OC(=O)CCCCCCC/C=C\CCCCCCCC)C(C)(C)[C@@H]5CC[C@]43C)[C@@H]12	60	> 80	> 80	> 80	4.8	33.7	72.4	92.5	344
C=C(C)[C@@H]1CC[C@]2(C(=O)O)CC[C@]3(C)[C@H](CC[C@@H]4[C@@]5(C)CC[C@H](OC(=O)/C=C/C=C/C)C(C)(C)[C@@H]5CC[C@]43C)[C@@H]12	70	> 80	> 80	> 80	0	25.7	65.7	90.2	295
C=C(C)[C@@H]1CC[C@]2(C(=O)O)CC[C@]3(C)[C@H](CC[C@@H]4[C@@]5(C)CC[C@H](OC(=O)/C=C/C)C(C)(C)[C@@H]5CC[C@]43C)[C@@H]12	70	> 80	> 80	> 80	0	26.2	66.7	91.6	299
C=C(C)[C@@H]1CC[C@]2(C(=O)O)CC[C@]3(C)[C@H](CC[C@@H]4[C@@]5(C)CC[C@H](OC(=O)CCC/C=C\C/C=C\C/C=C\C/C=C\C/C=C\CC)C(C)(C)[C@@H]5CC[C@]43C)[C@@H]12	60	> 80	> 80	> 80	15.3	50.4	80.1	100	523
C=C(C)[C@@H]1CC[C@]2(C(=O)O)CC[C@]3(C)[C@H](CC[C@@H]4[C@@]5(C)CC[C@H](OC(=O)CCCCCCC/C=C\C/C=C\C/C=C\CC)C(C)(C)[C@@H]5CC[C@]43C)[C@@H]12	60	> 80	> 80	> 80	10.9	43.3	77.8	97	445
C=C(C)[C@@H]1CC[C@]2(C(=O)O)CC[C@]3(C)[C@H](CC[C@@H]4[C@@]5(C)CC[C@H](OC(=O)CC/C=C\C/C=C\C/C=C\C/C=C\C/C=C\C/C=C\CC)C(C)(C)[C@@H]5CC[C@]43C)[C@@H]12	60	> 80	> 80	> 80	17	53.8	83.2	100	546
C=C(C)[C@@H]1CC[C@]2(C(=O)O)CC[C@]3(C)[C@H](CC[C@@H]4[C@@]5(C)CC[C@H](OC(=O)CC(C)(C)C(=O)O)C(C)(C)[C@@H]5CC[C@]43C)[C@@H]12 [BEVIRIMAT]	60	> 80	> 80	> 80	6.1	36.1	74.2		396
C=C(C)[C@@H]1CC[C@]2(C(=O)O)CC[C@]3(C)[C@H](CC[C@@H]4[C@@]5(C)CC[C@H](OC(=O)CCC/C=C\C/C=C\C/C=C\C/C=C\CCCCC)C(C)(C)[C@@H]5CC[C@]43C)[C@@H]12	60	> 80	> 80	> 80	12.3	46.1	79	100	482
C=C(C)[C@@H]1CC[C@]2(C(=O)O)CC[C@]3(C)[C@H](CC[C@@H]4[C@@]5(C)[C@@H](C(=O)O)[C@H](OC(=O)CC(C)(C)C(=O)O)C(C)(C)[C@@H]5CC[C@]43C)[C@@H]12	60	> 80	> 80	> 80	5.1	35	72	93.8	349
C=C(C)[C@@H]1CC[C@]2(C(=O)O)CC[C@]3(C)[C@H](CC[C@@H]4[C@@]5(C)CC[C@H](OC(=O)CCCCCCC/C=C\C/C=C\CCCCC)C(C)(C)[C@@H]5CC[C@]43C)[C@@H]12	60	> 80	> 80	> 80	7.3	37.9	75.9	94.8	390
C=C(C)[C@@H]1CC[C@]2(C(=O)O)CC[C@]3(C)[C@H](CC[C@@H]4[C@@]5(C)CC[C@H](O)C(C)(C)[C@@H]5CC[C@]43C)[C@@H]12 [BETULINIC ACID]	60	> 80	> 80	> 80	7.9	37.2	75.1	100	403
C=C(C)[C@@H]1CC[C@]2(C(=O)O)CC[C@]3(C)[C@H](CC[C@@H]4[C@@]5(C)CC[C@H](OC(=O)C=C(C)C)C(C)(C)[C@@H]5CC[C@]43C)[C@@H]12	70	> 80	> 80	> 80	0	23.5	62.5	88.7	285
C=C(C)[C@@H]1CC[C@]2(C(=O)O)CC[C@]3(C)[C@H](CC[C@@H]4[C@@]5(C)C[C@H](OC(=O)CC(C)(C)C(=O)O)C(C)(C)[C@@H]5CC[C@]43C)[C@@H]12	60	> 80	> 80	> 80	5.7	35.6	73.1	95.3	352
C=C(C)[C@@H]1CC[C@]2(C(=O)O)CC[C@]3(C)[C@H](CC[C@@H]4[C@@]5(C)CC[C@H](OC(=O)C[C@H](C)C(=O)O)C(C)(C)[C@@H]5CC[C@]43C)[C@@H]12	60	> 80	> 80	> 80	0	31.5	71	94.2	308
C=C(C)[C@@H]1CC[C@]2(C(=O)O)CC[C@]3(C)[C@H](CC[C@@H]4[C@@]5(C)CC(=O)C(C)(C)[C@@H]5CC[C@]43C)[C@@H]12	60	> 80	> 80	> 80	10.1	36.4	74.3	100	442
